Only some compounds are listed: those with a hit (about 5.3% of all), similar ones and a draw of the others.
T cruzi inh: T. cruzi replication inhibition; T. cruzi beta-gal in NIH3T3, luminescence, 90 h; inhibition, % (no concentration beside the values); 1.4% of 300,000 active;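 active = mean inhibition across valid replicates above about 55%, limit read from the data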;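 also: signal also drops with host cell toxicity which is not excluded here; 0% = plate median of DMSO wells and 100% = zero luminescence signal; higher percent means less beta-gal luminescence so fewer parasites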
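Assay system: NIH/3T3 host cells with β-galactosidase reporter T. cruzi; input: 5,000 host fibroblasts per well; compound: single 50 nL compound addition per well in DMSO; timing: ≥90 h infection period, 3 h prior cell attachment; measured by: GalScreen β-gal luminescence, detergent lysis, 60 min; evaluation: percent inhibition of parasite-derived β-gal signal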
CSC inhib: blocks cancer stem cells. cancer stem cell-like cells viability, luminescence. inhibition, % at 7.5 µM. 1.1% of 300,000 active. AID 2717; in the data active = inhibition above about 75%; tested in HMLE shEcad cells
Beta apoptosis: blocks beta cell apoptosis | INS-1E cytokine-induced death, ATP luminescence, 48 h; percent of positive-control rescue, neutral wells zero | 0.8% of 300,000 active | protection from apoptosis, % (test concentration not listed);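 active = Every replicate reaches about 75%, or at least half do and their mean reaches it too, limit read from the data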;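 also: 0% = cytokine-treated negative control wells and 100% = positive control rescue; higher means more ATP so stronger rescue from cytokine killing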
NALP3 yeast inh: inhibitors of NALP3 inflammasome in yeast; inhibition, % at 10 µM; AID 2825; Yeast reconstituted NLRP3/ASC/caspase-1, beta-gal luminescence, 24 h; 0.39% of 330,000 active;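 active = inhibition of 50% or more; inactive = inhibition below 50%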;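 also: plate controls were induced DMSO wells for no effect and uninduced yeast grown without galactose for full effect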
Calb FLC: C. albicans growth modulation with fluconazole; C. albicans CaCi-2 + fluconazole, Alamar Blue growth, 48 h; growth inhibition, % (concentration not given with the values); 0.57% of 300,000 active; AID 1979;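 active = growth inhibition above about 58% in most replicates, limit read from the data, passing the limit was not always enough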;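 also: all wells also contain fluconazole at 8 µg/ml as a sub-toxic cotreatment; 0% = median of DMSO wells and 100% = median of geldanamycin control wells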
Mdm2-MdmX inh: disrupts the human Mdm2-MdmX interaction; O15151+Q00987; SaOS-2 split-luciferase Mdm2/MdmX complementation, luminescence; inhibition, % at 8 µM; 3% of 330,000 active; AID 485346;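 active = inhibition of at least 50% at 8 µM in the primary screen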
Target sequence (O15151 whole entry, looked up): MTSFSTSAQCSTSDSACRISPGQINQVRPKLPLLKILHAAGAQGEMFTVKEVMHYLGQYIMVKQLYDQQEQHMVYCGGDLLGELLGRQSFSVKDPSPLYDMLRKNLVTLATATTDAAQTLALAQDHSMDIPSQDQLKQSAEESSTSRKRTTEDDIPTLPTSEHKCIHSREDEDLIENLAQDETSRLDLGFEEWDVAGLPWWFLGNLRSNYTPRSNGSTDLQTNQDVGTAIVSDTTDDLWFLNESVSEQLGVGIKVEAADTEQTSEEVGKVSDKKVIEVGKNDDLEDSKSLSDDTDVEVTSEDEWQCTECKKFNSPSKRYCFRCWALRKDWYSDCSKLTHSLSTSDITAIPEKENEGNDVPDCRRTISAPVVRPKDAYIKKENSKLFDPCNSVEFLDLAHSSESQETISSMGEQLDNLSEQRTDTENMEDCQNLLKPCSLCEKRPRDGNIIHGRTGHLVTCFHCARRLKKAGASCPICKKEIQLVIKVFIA
Target sequence (Q00987 whole entry, looked up): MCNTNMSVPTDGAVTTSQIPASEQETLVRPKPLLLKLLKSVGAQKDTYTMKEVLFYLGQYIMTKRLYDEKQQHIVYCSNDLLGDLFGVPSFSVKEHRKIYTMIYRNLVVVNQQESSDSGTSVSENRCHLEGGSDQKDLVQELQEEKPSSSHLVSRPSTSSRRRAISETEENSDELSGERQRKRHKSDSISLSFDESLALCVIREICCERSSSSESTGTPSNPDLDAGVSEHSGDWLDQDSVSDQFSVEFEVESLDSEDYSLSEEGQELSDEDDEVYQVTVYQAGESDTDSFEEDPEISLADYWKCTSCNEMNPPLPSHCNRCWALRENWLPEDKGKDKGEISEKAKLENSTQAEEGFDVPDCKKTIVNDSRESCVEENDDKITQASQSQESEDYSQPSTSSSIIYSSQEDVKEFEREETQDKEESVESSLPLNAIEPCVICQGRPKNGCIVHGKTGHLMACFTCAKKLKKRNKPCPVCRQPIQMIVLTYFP
Mdm2-MdmX conf: human Mdm2/MdmX binding inhibition, confirmed. shares compounds with Mdm2-MdmX inh. luminescent assay. inhibition, % at 8 µM. 55% of 10,000 active; in the data active = inhibition above about 40%
Full FLuc ctr: counter-screen for Mdm2/MdmX inhibitors: full-length luciferase. 77% of 6,200 active. inhibition, % at 8 µM. SaOS-2 full-length luciferase counterscreen, luminescence. shares compounds with Mdm2-MdmX inh;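 active = mean inhibition at 8 µM reaching about 37%, which flags the compound as non-specific, limit read from the data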;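 also: p53-null SaOS-2 cells with luciferase driven by a doxycycline-inducible promoter; compound on cells about two nights before reading with doxycycline added after day one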
Starred values were filed as active, the others as inactive; x = not tested or not shown.

SMILES | T cruzi inh | CSC inhib | Beta apoptosis | NALP3 yeast inh | Calb FLC | Mdm2-MdmX inh | Mdm2-MdmX conf | Full FLuc ctr
Cc1c(N=Cc2cccs2)c(=O)n(-c2ccccc2)n1C | -11 | -4 | 2 | -5 | 2 | 26 | x | x
CCc1c(C(=O)NC2CCCc3ccccc32)[nH]c(C)c1C(C)=O (centres undefined) | -4 | 22 | 1 | 18 | 7 | 85* | 65* | 52*
CCOc1cc(/C=N/NC(=O)c2c(-c3ccccc3)noc2C)ccc1O | -32 | -7 | -5 | 4 | 21 | 3 | x | x
Cc1c(C(=O)N(C)Cc2ccccc2)oc2ccc(S(=O)(=O)N3CCCC3)cc12 | 17 | 1 | -1 | 16 | 19 | 12 | x | x
N#Cc1cccc(NC(=O)Cn2cnc(S(=O)(=O)N3CCc4ccccc43)c2)c1 | -1 | -22 | -9 | 7 | 2 | 16 | x | x
COC(=O)COc1ccc(-c2ccccc2)cc1C=O | -1 | -3 | -1 | 16 | -2 | -24 | x | x
COc1ccc(-c2cn3cccnc3n2)cc1Br | -11 | -15 | 9 | 42 | -1 | -19 | x | x
Cc1ccc(CC(=O)Nc2nc3c(s2)CCCC3)cc1 | -2 | 2 | 2 | 12 | -26 | 87* | 79* | 37*
Cc1ccc2[nH]c(C)c(/C=C/c3cc[n+](C)cc3)c2c1 | 57* | 15 | 72 | 13 | 94* | 74* | 67* | 54*
Cc1nc(SCC(=O)Nc2ccccc2C(F)(F)F)c2c(=O)n(C)c(=O)n(C)c2n1 | x | 13 | x | 11 | x | 95* | 2 | x
COc1ccccc1C(=O)Nc1nc2ccccc2s1 | -10 | 105* | 46 | 36 | -12 | 93* | 90* | 32
O=C(CN1CCCC1)Nc1ccc(Oc2ccc(NC(=O)CN3CCCC3)cc2)cc1 | 39 | 15 | -1 | 12 | 0 | 56* | 53* | 58*
O=C(CN1C(=O)c2ccccc2S1(=O)=O)c1ccc(O)c(O)c1 | -1 | -4 | 2 | 5 | -4 | 56* | 55* | 74*
CCn1cc(C(=O)NCCCN2CCCC(C)C2)c(=O)c2cc(S(=O)(=O)N3CCc4ccccc4C3)ccc21 (centres undefined) | 27 | -5 | -1 | 13 | 7 | 83* | 33 | x
O=C(O)c1ccc(NC2=C(Cl)C(=O)c3ccccc3C2=O)cc1 | 55* | 102* | 14 | -11 | -19 | 100* | 91* | 53*
CCOC(=O)C(NC(=O)CC)(Nc1ccccc1OC)C(F)(F)F (centres undefined) | -4 | -6 | -1 | 8 | 3 | 33 | x | x
COc1ccc(-c2cn[nH]c2-c2ccc(O)cc2O)cc1 | 0 | -6 | -23 | 12 | -2 | 71* | 70* | 25
Cc1ccc2nc3c(cc2c1)c(NC(=O)C(C)(C)C)nn3CC(C)C | -1 | -12 | 0 | 23 | -4 | 3 | x | x
COCCN(C(=O)CNC(=O)c1ccco1)C(C(=O)NC1CCCCC1)c1cccc(OC)c1 (centres undefined) | 9 | 28 | -2 | -5 | 1 | 2 | x | x
c1ccc(CNc2c(-c3cccc(SC4CCCCC4)c3)nc3ccccn23)cc1 | x | 102* | 124* | 22 | x | 71* | -1 | x
CC1(C)C(C#N)=C(N)Oc2c1c(=O)oc1ccccc21 | -20 | -3 | -16 | 4 | -2 | -6 | x | x
Cc1nnc(SCc2ccccc2)n1N | -2 | 1 | x | 6 | -17 | 12 | x | x
CCOc1ccc(OCCn2c(=S)[nH]c3ccccc32)cc1 | 11 | -16 | -4 | 35 | 15 | -14 | x | x
COC(=O)c1sc(N)c(C(=O)OC)c1COC(=O)[C@@H](NS(=O)(=O)c1cccc(Cl)c1)C(C)C | 4 | 16 | -2 | 13 | 9 | 54* | 28 | x
O=C(NC(NCC1CCCO1)C(Cl)(Cl)Cl)c1cccc2ccccc12 (centres undefined) | -5 | 11 | 1 | 14 | -79 | 55* | 29 | x
Cc1cc(/C=C2\SC(=S)N(C)C2=O)c(C)n1-c1ccccc1O | 28 | 98* | 12 | 27 | -6 | 86* | 90* | 108*

Screening data from PubChem BioAssay.
